Key:
HeLa [1] = test: Compound (at a concentration of 100 uM) was evaluated for the effect on DNA synthesis by HeLa cells in culture and the percentage inhibition of [3H]- thymidine incorporation after 3h of addition was reported.; type: functional; details: Homo sapiens
Method in brief: (§1)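 Exponentially growing HeLa S3 cells (7×10^5 cells/mL, suspension) exposed to compound at 100 μM in Me2SO, or Me2SO alone, at 37 °C. After 3 h, [methyl-3H]thymidine added to 1 μCi/mL. After 30 min, quenched with cold PBS, pelleted, alkali hydrolysed (1 M NaOH, 65 °C, 1 h), TCA/pyrophosphate precipitated and filtered. Alkali-stable acid-insoluble counts give % inhibition versus solvent control.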

HeLa [2] = test: Compound was evaluated for the effect on DNA synthesis by HeLa cells in culture and the inhibition of [3H]- thymidine incorporation after 3h of addition; type: functional, cell-based; details: Homo sapiens
Method in brief: (§2)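 IC50 for [methyl-3H]thymidine incorporation into DNA of exponentially growing HeLa S3 suspension cells (7×10^5 cells/mL). Compounds in Me2SO, or Me2SO control, incubated 3 h at 37 °C, then label added at 1 μCi/mL for 30 min. Alkali-stable, acid-precipitable counts measured after NaOH (65 °C, 1 h) and TCA/pyrophosphate filtration.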

HeLa [3] = test: Compound was evaluated for the effect on DNA synthesis by HeLa cells in culture and the percentage inhibition of [3H]- thymidine incorporation after 3h of addition was reported at 100 uM; type: functional; details: Homo sapiens; method in brief: as §1
HeLa [4] = test: Compound (at a concentration of 100 uM) was evaluated for the effect on growth and macromolecule synthesis by HeLa cells and the percentage inhibition of [3H]- leucine incorporation after 3h of addition; type: functional; details: Homo sapiens
HeLa [5] = test: Percent inhibition against [3H]uridine incorporation into DNA of HeLa cell after 45 mins of treatment; type: functional, Homo sapiens
Method in brief: (§3)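 Exponentially growing HeLa S3 cells (7×10^5 cells/mL) treated with compound in Me2SO (100 μM, or 10 μM where stated), or Me2SO alone, for 3 h at 37 °C. [5,6-3H]uridine then added to 1 μCi/mL for 45 min. DNA: counts remaining acid-precipitable after 1 M NaOH at 60 °C, 1 h. RNA: total TCA-precipitable counts minus the DNA counts.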

HeLa [6] = test: Percent inhibition against [3H]uridine incorporation into RNA of HeLa cell after 45 mins of treatment; type: functional, Homo sapiens; method in brief: as §3
HeLa [7] = test: Compound was evaluated for the effect on growth and macromolecule synthesis by HeLa cells and the cell growth inhibition; type: functional, cell-based; details: Homo sapiens
Method in brief: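 HeLa S3 cells (ca. 2.5×10^4 cells/mL), exponentially growing in Joklik's modified medium with 3.5% calf and 3.5% fetal bovine serum, preincubated 3 h at 37 °C in spinner flasks. Compound in Me2SO or solvent added, and cells counted at t=0 and after 72 h. IC50 derived from % growth inhibition.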

HeLa [8] = test: Effect on DNA synthesis by HeLa cells was determined by the percentage inhibition of [3H]- thymidine incorporation after 3h at 100 uM; type: functional; details: Homo sapiens; method in brief: as §1
HeLa [9] = test: Effect on DNA synthesis by HeLa cells was determined by the percentage inhibition of [3H]- thymidine incorporation after 3h; type: functional, cell-based; details: Homo sapiens
HeLa [10] = test: Percent inhibition against [3H]-Uridine incorporation into DNA of HeLa cell after 45 mins of treatment at 100 uM; type: functional; details: Homo sapiens; method in brief: as §3
HeLa [11] = test: Effect on growth and macromolecule synthesis by HeLa cells was determined as the percentage inhibition of [3H]- leucine incorporation after 3h of addition at 100 uM; type: functional; details: Homo sapiens
HeLa [12] = test: Percent inhibition against [3H]-Uridine incorporation into RNA of HeLa cell after 45 mins of treatment at 100 uM; type: functional; details: Homo sapiens; method in brief: as §3
HeLa [13] = test: Effect on DNA synthesis by HeLa cells was determined by the inhibition of [3H]- thymidine incorporation after 3h of addition; type: functional, cell-based; details: Homo sapiens; method in brief: as §2
HeLa [14] = test: Percent inhibition against [3H]uridine incorporation into RNA of HeLa cell after 45 mins of treatment at 10 uM; type: functional; details: Homo sapiens; method in brief: as §3
HeLa [15] = test: Effect on DNA synthesis by HeLa cells was determined by the percentage inhibition of [3H]- thymidine incorporation after 3h at 200 uM; type: functional, Homo sapiens
Method in brief: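 HeLa S3 cells in exponential suspension culture (7×10^5 cells/mL) treated at 200 μM in Me2SO, or Me2SO alone, at 37 °C. After 3 h, [methyl-3H]thymidine added to 1 μCi/mL for 30 min. Cells were then pelleted, NaOH hydrolysed at 65 °C, and TCA precipitated onto filters. Alkali-stable acid-precipitable radioactivity gives % inhibition against solvent control.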

HeLa [16] = test: Compound was evaluated for the effect on [3H]- Uridine incorporation by HeLa cells and percentage inhibition into DNA; type: functional, Homo sapiens
Method in brief: (§4)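 HeLa S3 cells grown in suspension, exponential phase (7 × 10^5 cells/mL), given compound in Me2SO (Me2SO alone for controls) for 3 h at 37 °C, then [5,6-3H]uridine to 1 μCi/mL for 45 min. DNA: alkali-stable, TCA-precipitable counts after 1 M NaOH at 60 °C for 1 h. RNA: total acid-precipitable nucleic acid minus DNA counts. Percent inhibition relative to control.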

HeLa [17] = test: Compound was evaluated for the effect on [3H]- Uridine incorporation by HeLa cells and percentage inhibition into RNA; type: functional, Homo sapiens; method in brief: as §4

Work on `Oc1[nH]c(Nc2ccc3c(c2)CCC3)nc2ncnc1-2` yielded an inhibition at 100 µM (HeLa [1]) of 79% and an IC50 (HeLa [2]) of 52 µM.

Compound `CCc1cc(Nc2nc(O)c3[nH]cnc3n2)ccc1C` has an inhibition at 100 µM (HeLa [1]) of 44%.

`CCCCc1ccc(Nc2nc(Cl)c3[nH]cnc3n2)cc1` gave an IC50 (HeLa [2]) of 35 µM and an inhibition at 100 µM (HeLa [3]) of 99%.

In the case of `CCCCc1ccc(Nc2nc(OC)c3[nH]cnc3n2)cc1`, the inhibition at 100 µM (HeLa [1]) is reported as 80% and the IC50 (HeLa [2]) is reported as 30 µM.

Work on `CCCCc1ccc(Nc2nc(N)c3[nH]cnc3n2)cc1` yielded an inhibition at 100 µM (HeLa [4]) of 47%, an Inhibition (HeLa [5]) of 93% and an Inhibition (HeLa [6]) of 87%. For the same compound, the IC50 (HeLa [7]) was 40 µM, the inhibition at 100 µM (HeLa [1]) was 92% and the IC50 (HeLa [2]) was 23 µM.

`CCCCc1ccc(Nc2nc(S)c3[nH]cnc3n2)cc1` showed an inhibition at 100 µM (HeLa [1]) of 94% and an IC50 (HeLa [2]) of 40 µM.

In the case of `CCCCc1ccc(Nc2nc(Cl)c3ncn(COCCO)c3n2)cc1`, the inhibition at 100 µM (HeLa [8]) is reported as 99% and the IC50 (HeLa [9]) is reported as 9 µM.

Compound `CCCCc1ccc(Nc2nc(O)c3ncn(COCCO)c3n2)cc1` has an inhibition at 100 µM (HeLa [8]) of 81% and an IC50 (HeLa [9]) of 38 µM.

`CCCCc1ccc(Nc2nc(O)c3[nH]cnc3n2)cc1` was tested, and the inhibition at 100 µM (HeLa [4]) was 13%, the Inhibition (HeLa [5]) was 76% and the Inhibition (HeLa [6]) was 76%. It also gave an IC50 (HeLa [7]) of 65 µM, an IC50 (HeLa [2]) of 69 µM and an inhibition at 100 µM (HeLa [3]) of 63%.

With `CCCCc1ccc(Nc2nc(OC)c3ncn(COCCO)c3n2)cc1` the inhibition at 100 µM (HeLa [8]) was 80%.

Work on `CCCCc1ccc(Nc2nc(S)c3ncn(COCCO)c3n2)cc1` yielded an inhibition at 100 µM (HeLa [8]) of 87%.

Compound `CCCCc1ccc(Nc2nc3c(ncn3[C@@H]3C[C@@H](O)[C@H](CO)O3)c(=O)[nH]2)cc1` has an inhibition at 100 µM (HeLa [10]) of 91%, an inhibition at 100 µM (HeLa [11]) of 7% and an inhibition at 100 µM (HeLa [8]) of 86%. For the same compound, the IC50 (HeLa [7]) was 25 µM, the inhibition at 100 µM (HeLa [12]) was 91% and the IC50 (HeLa [13]) was 37 µM.

Compound `CCCCc1ccc(Nc2ncc3ncn([C@@H]4C[C@@H](O)[C@H](CO)O4)c3n2)cc1` has an inhibition at 100 µM (HeLa [11]) of 58%, an inhibition at 100 µM (HeLa [8]) of 97% and an IC50 (HeLa [7]) of 5 µM. The IC50 (HeLa [9]) was 4.8 µM.

`CCCCc1ccc(Nc2nc(N)c3ncn([C@@H]4C[C@@H](O)[C@H](CO)O4)c3n2)cc1` showed an Inhibition (HeLa [5]) of 81%, an inhibition at 100 µM (HeLa [11]) of 56% and an inhibition at 100 µM (HeLa [8]) of 96%. It also gave an IC50 (HeLa [7]) of 1.4 µM, an IC50 (HeLa [9]) of 1 µM and an inhibition at 10 µM (HeLa [14]) of 73%.

`CCCCc1ccc(Nc2nc(Cl)c3ncn([C@@H]4C[C@@H](O)[C@H](CO)O4)c3n2)cc1` showed an inhibition at 100 µM (HeLa [11]) of 87%, an inhibition at 100 µM (HeLa [8]) of 97% and an IC50 (HeLa [7]) of 10.3 µM. It also gave an IC50 (HeLa [9]) of 11 µM.

In the case of `CCCCc1ccc(Nc2nc(S)c3ncn([C@@H]4C[C@@H](O)[C@H](CO)O4)c3n2)cc1`, the inhibition at 100 µM (HeLa [8]) is reported as 63%.

In the case of `CCCCc1ccc(Nc2nc(N)c3ncn(COCCO)c3n2)cc1`, the inhibition at 100 µM (HeLa [8]) is reported as 97% and the IC50 (HeLa [9]) is reported as 8.5 µM.

For `CCCCc1ccc(Nc2nc3ncnc-3c[nH]2)cc1`, the inhibition at 100 µM (HeLa [1]) was 78% and the IC50 (HeLa [2]) was 47 µM.

For `CCCCc1ccc(Nc2nc(SC)c3[nH]cnc3n2)cc1`, the inhibition at 100 µM (HeLa [1]) was 72% and the IC50 (HeLa [2]) was 32 µM.

For `CCCCc1ccc(Nc2ncc3ncn(COCCO)c3n2)cc1`, the inhibition at 100 µM (HeLa [8]) was 97% and the IC50 (HeLa [9]) was 4.8 µM.

For `CCCCc1ccc(Nc2nc3c(ncn3[C@@H]3C[C@@H](O)[C@H](CO)O3)c(=O)[nH]2)cc1` (stereo in doubt; 11), the Inhibition (HeLa [15]) was 53%.

For `CCCCc1ccc(Nc2nc3c(ncn3[C@@H]3C[C@@H](O)[C@H](CO)O3)c(=O)[nH]2)cc1` (stereo in doubt; 12), the inhibition at 200 µM (HeLa [15]; Homo sapiens, HeLa, 3 h) was 46%.

`CCCCc1ccc(Nc2nc3c(ncn3[C@H]3O[C@@H](CO)[C@H](O)[C@@H]3O)c(=O)[nH]2)cc1` (stereo in doubt; 13) was tested, and the Inhibition (HeLa [15]) was 75%.

`CCCCc1ccc(Nc2nc3c(ncn3[C@H]3O[C@@H](CO)[C@H](O)[C@@H]3O)c(=O)[nH]2)cc1` (stereo in doubt; 14) gave an Inhibition (HeLa [15]) of 38%.

Compound `C[C@@]1(CO)[C@H](O)CC[C@@]2(C)[C@H]1CC[C@H]1C[C@@H]3C[C@@]12CC[C@]3(O)CO` [APHIDICOLIN] has an Inhibition (HeLa [16]) of 84% and an Inhibition (HeLa [17]) of 0%.

— ChEMBL document CHEMBL1123655, “Synthesis, cell growth inhibition, and antitumor screening of 2-(p-n-butylanilino)purines and their nucleoside analogues” (J Med Chem, 1987)
